Measured values as given in ChEMBL document CHEMBL3272204, “Products from furans. 1. Sunthesis and anticoccidial and antimicrobial activity of 5-amino-5,6-dihydro-6-methoxy-2-methyl-2-(4'-biphenylyl)-2H-pyran-3(4H)-ones and related compounds” (1976).
≈ marks a conversion by molar mass, not a printed value. Calls of active or inactive are those of the source. No cut-off for these calls is given here.

Legend:
[1] = system: Pseudomonas aeruginosa; experiment: Antibacterial activity against Pseudomonas aeruginosa assessed as growth inhibition after 24 hrs; format: functional
How it was run: (§1)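 Twofold serial dilutions in nutrient broth. The minimum concentration inhibiting visible growth was read after 24 hr incubation at 37°.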

[2] = system: Nannizzia gypsea; experiment: Antifungal activity against Microsporum gypseum assessed as growth inhibition after 10 days at 28 degC; format: functional
How it was run: (§2)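 Twofold serial dilutions in Sabouraud broth. The minimum inhibitory concentration was read after 10 days at 28°.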

[3] = system: Staphylococcus; experiment: Antibacterial activity against penicillin-resistant Staphylococcus pyogenes assessed as growth inhibition after 24 hrs; format: functional
How it was run: (§3)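 Halving (twofold) serial dilutions of compound in nutrient broth, in vitro. Incubated 24 hr at 37°. Value reported is the lowest concentration that inhibited growth.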

[4] = system: Escherichia coli; experiment: Antibacterial activity against Escherichia coli 198 assessed as growth inhibition after 24 hrs; format: functional; how it was run: as §1
[5] = system: Serratia marcescens; experiment: Antibacterial activity against Serratia marcescens assessed as growth inhibition after 24 hrs; format: functional; how it was run: as §1
[6] = system: Klebsiella pneumoniae; experiment: Antibacterial activity against Klebsiella pneumoniae assessed as growth inhibition after 24 hrs; format: functional; how it was run: as §1
[7] = system: Klebsiella aerogenes; experiment: Antibacterial activity against Aerobacter aerogenes assessed as growth inhibition after 24 hrs; format: functional; how it was run: as §1
[8] = system: Salmonella enterica subsp. enterica serovar Pullorum; experiment: (§4) Antibacterial activity against Salmonella pullorum assessed as growth inhibition after 24 hrs; format: functional; how it was run: as §1
[9] = system: Candida albicans; experiment: Antifungal activity against Candida albicans assessed as growth inhibition after 5 days at 37 degC; format: functional
How it was run: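 Twofold serial dilutions in Sabouraud broth. The minimum inhibitory concentration was read after 5 days at 37°.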

[10] = system: Staphylococcus; experiment: Antibacterial activity against penicillin-sensitive Staphylococcus pyogenes assessed as growth inhibition after 24 hrs; format: functional; how it was run: as §3
[11] = system: Eimeria tenella; experiment: Anticoccidal activity against Eimeria tenella assessed as improved weight gain in chicken at 0.05%, po; format: functional, organism-based
How it was run: (§5)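 Chickens with experimental coccidiosis received compound orally in the diet at 0.05%, starting 1 day before infection. Efficacy was judged 6 days later from survival and weight gain.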

[12] = Antifungal activity against Trichophyton granulosum assessed as growth inhibition after 10 days at 28 degC; format: functional; details: Trichophyton mentagrophytes var. granulosum; how it was run: as §2
[13] = system: Enterococcus faecalis; experiment: Antibacterial activity against Streptococcus faecalis assessed as growth inhibition after 24 hrs; format: functional; how it was run: as §1
[14] = system: Proteus vulgaris; experiment: Antibacterial activity against Proteus vulgaris assessed as growth inhibition after 24 hrs; format: functional; how it was run: as §1
[15] = system: Eimeria tenella; experiment: Anticoccidal activity against Eimeria tenella assessed as improved weight gain and mortality in chicken relative to noninfected control; format: functional, organism-based; how it was run: as §5
[16] = as §4; format: functional, Salmonella enterica subsp. enterica serovar Pullorum; how it was run: as §1
[17] = system: Eimeria acervulina; experiment: Anticoccidal activity against Eimeria acervulina assessed as improved weight gain in chicken; format: functional, organism-based; how it was run: as §5
[18] = system: Eimeria acervulina; experiment: Anticoccidal activity against Eimeria acervulina assessed as improved weight gain and mortality in chicken relative to noninfected control; format: functional, organism-based; how it was run: as §5
[19] = Pseudomonas aeruginosa, 24 h, read-out: MIC
[20] = Nannizzia gypsea, 240 h, read-out: MIC
[21] = Staphylococcus, 24 h, read-out: MIC
[22] = Escherichia coli, 198, 24 h, read-out: MIC
[23] = Serratia marcescens, 24 h, read-out: MIC
[24] = Klebsiella pneumoniae, 24 h, read-out: MIC
[25] = Klebsiella aerogenes, 24 h, read-out: MIC
[26] = Salmonella enterica, 24 h, read-out: MIC
[27] = Enterococcus faecalis, 24 h, read-out: MIC
[28] = Proteus vulgaris, 24 h, read-out: MIC

| SMILES | MIC [1] | MIC [2] | MIC [3] | MIC [4] | MIC [5] | MIC [6] | MIC [7] | MIC [8] | MIC [9] | MIC [10] | MIC [12] | MIC [13] | MIC [14] | Activity [15] | MIC [1, 19] | MIC [3, 21] | MIC [4, 22] | MIC [5, 23] | MIC [6, 24] | Activity [17] | further results |
| --- | --- | --- | --- | --- | --- | --- | --- | --- | --- | --- | --- | --- | --- | --- | --- | --- | --- | --- | --- | --- | --- |
| COC1OC(C)(c2ccc(-c3ccccc3)cc2)C(O)CC1N1CCOCC1 (stereo not drawn) | inactive | inactive | inactive | inactive | inactive | inactive | inactive | inactive | inactive | inactive | inactive | inactive | inactive | – | – | – | – | – | – | – | Activity [11]: inactive |
| COC1OC(C)(c2ccc(-c3ccccc3)cc2)C(=O)CC1N1CCOCC1 (stereo not drawn) | – | – | – | – | – | – | – | – | inactive | – | 16 µg/mL (≈ 41.9 µM) | – | – | Active | 3.2 µg/mL (≈ 8.39 µM) | 3.2 µg/mL (≈ 8.39 µM) | 3.2 µg/mL (≈ 8.39 µM) | 3.2 µg/mL (≈ 8.39 µM) | 3.2 µg/mL (≈ 8.39 µM) | inactive | MIC [2, 20]: 3.2 µg/mL (≈ 8.39 µM); MIC [7, 25]: 3.2 µg/mL (≈ 8.39 µM); MIC [16, 26]: 3.2 µg/mL (≈ 8.39 µM); MIC [10, 21]: 3.2 µg/mL (≈ 8.39 µM); MIC [13, 27]: 3.2 µg/mL (≈ 8.39 µM); MIC [14, 28]: 3.2 µg/mL (≈ 8.39 µM) |
| COC1OC(C)(c2ccc(-c3ccccc3)cc2)C(=O)CC1N(C)C (stereo in doubt; 2a) [listing 1 of 2 here] | – | – | – | – | – | – | – | – | – | – | – | – | – | – | 3.2 µg/mL (≈ 9.43 µM) | 3.2 µg/mL (≈ 9.43 µM) | 3.2 µg/mL (≈ 9.43 µM) | 3.2 µg/mL (≈ 9.43 µM) | 3.2 µg/mL (≈ 9.43 µM) | – | MIC [2, 20]: 4 µg/mL (≈ 11.8 µM); MIC [7, 25]: 3.2 µg/mL (≈ 9.43 µM); MIC [16, 26]: 3.2 µg/mL (≈ 9.43 µM); MIC ([9]; Candida albicans, 120 h, read-out: MIC): 16 µg/mL (≈ 47.1 µM); MIC [10, 21]: 3.2 µg/mL (≈ 9.43 µM); MIC [13, 27]: 3.2 µg/mL (≈ 9.43 µM); MIC [14, 28]: 3.2 µg/mL (≈ 9.43 µM) |
| CNC1CC(=O)C(C)(c2ccc(-c3ccccc3)cc2)OC1OC (stereo not drawn) | – | – | – | – | – | – | – | – | – | – | – | – | – | Active | 0.8 µg/mL (≈ 2.46 µM) | 0.8 µg/mL (≈ 2.46 µM) | 0.8 µg/mL (≈ 2.46 µM) | 0.8 µg/mL (≈ 2.46 µM) | 0.8 µg/mL (≈ 2.46 µM) | inactive | MIC [7, 25]: 0.8 µg/mL (≈ 2.46 µM); MIC [16, 26]: 0.8 µg/mL (≈ 2.46 µM); MIC [10, 21]: 0.8 µg/mL (≈ 2.46 µM); MIC [13, 27]: 0.8 µg/mL (≈ 2.46 µM); MIC [14, 28]: 0.8 µg/mL (≈ 2.46 µM) |
| COC1OC(C)(c2ccc(-c3ccccc3)cc2)C(=O)CC1N(C)C (stereo in doubt; 2a) [listing 2 of 2 here] | – | – | – | – | – | – | – | – | – | – | 8 µg/mL (≈ 23.6 µM) | – | – | Active | – | – | – | – | – | – | Activity [18]: Active |
| COC1OC(C)(c2ccc(-c3ccccc3)cc2)C(O)CC1N(C)C (stereo in doubt; 3a) | inactive | inactive | inactive | inactive | inactive | inactive | inactive | inactive | inactive | inactive | inactive | inactive | inactive | Active | – | – | – | – | – | – | Activity [18]: Active |
| CNC1CC(O)C(C)(c2ccc(-c3ccccc3)cc2)OC1OC (stereo not drawn) | inactive | inactive | inactive | inactive | inactive | inactive | inactive | inactive | inactive | inactive | inactive | inactive | inactive | – | – | – | – | – | – | inactive | Activity [11]: inactive |
| COC1OC(C)(c2ccc(-c3ccccc3)cc2)C(O)CC1N1CCN(C)CC1 (stereo not drawn) | inactive | inactive | inactive | inactive | inactive | inactive | inactive | inactive | inactive | inactive | inactive | inactive | inactive | Active | – | – | – | – | – | inactive | – |
| COC1C=CC(=O)C(C)(c2ccc(-c3ccccc3)cc2)O1 (single isomer, unassigned; isomer 1) | 6.2 µg/mL (≈ 21.1 µM) | 2 µg/mL (≈ 6.79 µM) | 6.2 µg/mL (≈ 21.1 µM) | 6.2 µg/mL (≈ 21.1 µM) | 6.2 µg/mL (≈ 21.1 µM) | 6.2 µg/mL (≈ 21.1 µM) | 6.2 µg/mL (≈ 21.1 µM) | – | 16 µg/mL (≈ 54.4 µM) | 6.2 µg/mL (≈ 21.1 µM) | – | 6.2 µg/mL (≈ 21.1 µM) | 6.2 µg/mL (≈ 21.1 µM) | – | – | – | – | – | – | – | MIC [16]: 6.2 µg/mL (≈ 21.1 µM) |
